“Also recorded” adds a separate entry of the source.
How the values were obtained:
HCMV Towne [1] = test: HCMV entry, indirect immunofluorescence assay for pp65; format: cell-based, human cytomegalovirus; settings: 24 h pretreatment; MLS8969 3 μM, heparin 30 μM, GCV 5 μM; IFA 2 hpi
HSV1 = test: plaque reduction assay, HSV1 clinical isolate in Vero cells; format: cell-based, herpes simplex 1
HSV2 = test: plaque reduction assay, HSV2 clinical isolate in Vero cells; format: cell-based, herpes simplex 2
MCMV Smith strain = test: plaque reduction assay, MCMV in MEFs; format: cell-based, mouse CMV
HCMV Towne [2] = test: Western blot of viral protein expression in HCMV-infected HFFs; format: cell-based, human cytomegalovirus
HCMV Towne [3] = test: viral DNA replication and DNA load in supernatants, US17 real-time PCR; format: cell-based, human cytomegalovirus; settings: HCMV Towne MOI 0.1; NFU1827 5 μM, MLS8554 2 μM, MLS8091 1.5 μM, NCGC2955 3 μM; GCV 5 μM
HCMV Towne [4] = test: add-on and removal assays, luciferase activity at 72 hpi; format: cell-based, human cytomegalovirus; settings: for HCMV suppression when compound removed at 6 h (removal assay) / activity when added at or after 24 hpi (add-on assay): HCMV Towne MOI 1, luciferase 72 hpi; for time of anti-HCMV activity: add-on and removal assays; for timing of activity in the add-on assay / timing of activity in the removal assay: compared with GCV
[5] = system: HCMV Towne (pp28-luciferase); test: pp28-luciferase recombinant HCMV Towne, luciferase activity at 72 hpi in HFFs; format: cell-based, human cytomegalovirus
MEFs = test: toxicity to MEFs; format: cell-based, mouse
Summary of the method: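 Uninfected mouse embryonic fibroblasts were exposed to test compound for 72 h or 8–10 days, the same time points as the antiviral assays. MTT (5 mg/mL stock in PBS) was then added, the plates were shaken at 150 rpm for 5 min and incubated at 37 °C for 2–3 h. Formazan formed by living cells was read as absorbance at 560 nm.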

HCMV Towne [6] = test: drug combination with letermovir, plaque reduction assay, Bliss model; format: cell-based, human cytomegalovirus; settings: Human betaherpesvirus 5, read-out: EC50 (Compound 1, letermovir alone)
EBV = test: inhibition of lytic EBV replication in AKATA cells, real-time PCR; format: cell-based, Epstein Barr virus

| Compound | inhibition of HCMV entry (pp65 nuclear staining) (HCMV Towne [1]) | activity against HSV1 (in words) (HSV1) | activity against HSV2 (in words) (HSV2) | activity against MCMV (in words) (MCMV Smith strain) | viral protein expression (Western blot) (HCMV Towne [2]; MOI 1, 72 hpi) | viral DNA replication in cells (HCMV Towne [3]) | viral DNA yield in supernatants (HCMV Towne [3]) | also measured |
| --- | --- | --- | --- | --- | --- | --- | --- | --- |
| Nc1nc2c(ncn2COC(CO)CO)c(=O)[nH]1 [GCV, Ganciclovir] | did not affect pp65 nuclear staining |  |  |  |  |  |  |  |
| CCN1CCN(CCCNC(=O)c2ccc3c(c2)sc2nc(-c4ccc(OC)cc4)cn23)CC1 [NFU1827, N-[3-(4-ethylpiperazin-1-yl)propyl]-4-(4-methoxyphenyl)-7-thia-2,5-diazatricyclo [6.4.0.02,6] dodeca-1(8),3,5,9,11-pentaene-10-carboxamide] |  | no activity | no activity | no activity | reduced the level of both IE1 and IE2 | significantly reduced | significantly reduced | HCMV suppression when compound removed at 6 h (removal assay) (HCMV Towne [4]): significant HCMV suppression; activity when added at or after 24 hpi (add-on assay) (HCMV Towne [4]): lost its ability to inhibit HCMV; time of anti-HCMV activity (HCMV Towne [4]): 0–24 hpi |
| Heparin | inhibited HCMV entry |  |  |  |  |  |  |  |
| CCc1ccc(NC(=O)[C@H](Cc2c[nH]c3ccccc23)NC(=O)[C@@H]2Cc3ccccc3CN2)cc1 [MLS8554] |  | active | active |  | reduced IE2, UL44, UL84 and pp65 protein levels | significantly reduced | significantly reduced | HCMV suppression when compound removed at 6 h (removal assay) (HCMV Towne [4]): near complete; activity when added at or after 24 hpi (add-on assay) (HCMV Towne [4]): activity was significantly reduced; time of anti-HCMV activity (HCMV Towne [4]): 0–24 hpi |
| CC(C)NC(=O)C1CCN(C(=O)c2cc3sccc3n2Cc2ccc(Cl)cc2)CC1 [NCGC2955, 1-(4-(4-chIorobenzyl)-4H-thieno[3,2-b]pyrrole-5-carbonyl)-N-isopropyIpiperidine-4-carboxamide] |  |  |  |  | strong reduction in viral protein expression including IE1 and IE2 | modest | modest | dose response in pp28-luciferase assay [5]: did not show a full dose response; concentration at which toxicity to MEFs was observed (MEFs): ≥ 10 µM; timing of activity in the add-on assay (HCMV Towne [4]): overlapped with that of GCV; timing of activity in the removal assay (HCMV Towne [4]): longer activity than GCV |
| COc1cccc(N2CCN(C3=Nc4c(F)cccc4[C@H](CC(=O)O)N3c3cc(C(F)(F)F)ccc3OC)CC2)c1 [Letermovir] |  |  |  |  |  |  |  | EC50 (HCMV Towne [6]): 1.1 ± 0.1 nM |
| Nc1c(S(=O)(=O)c2cccs2)c2nc3ccccc3nc2n1Cc1ccccc1 [MLS8091] |  | did not inhibit | did not inhibit | did not inhibit | Inhibition of all viral proteins | higher than that achieved with GCV | not significantly different from GCV | activity against EBV (in words) (EBV): did not inhibit; also recorded: not active; timing of activity in the add-on assay (HCMV Towne [4]): overlapped with that of GCV; timing of activity in the removal assay (HCMV Towne [4]): showed earlier effects |
| COc1ccc(Cl)cc1C(=O)Nc1ccc(NC(=O)c2ccco2)cc1 [MLS8969] | inhibited HCMV entry only at MOI of 0.1 | did not inhibit | did not inhibit | did not inhibit | no inhibition of viral protein expression |  |  | reduction of luciferase activity ([5]; compound added after infection, MOI of 1 PFU/cell, 72 hpi): minimal reduction in luciferase activity; inhibition of luciferase activity ([5]; compound added before infection, range of MOIs): MOI-dependent inhibition of luciferase activity; activity against EBV (in words) (EBV): did not inhibit; viral protein expression (Western blot) (HCMV Towne [2]; pretreatment followed by infection at low MOI (0.01), 72 hpi): decreased IE1/2, pp65, UL84 and UL44 protein levels |
